Series [1] has as its system PC-3. The series can be described thus: Antimigratory activity against human PC3 prostate cancer cell line at 100 nM after 22h. The note with it: PC-3, 22 h. The class given is functional. The method, boiled down:
(§1)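 Computer-assisted videomicroscopy tracking of living cultured cells, one image every 4 min over 24 h; migration scored as maximum relative distance from origin (MRDO) per cell, read at 12 or 22 h with compound at 100 nM or without (control). Control normalized to 0%. Triplicate analyses, 121–184 cells per condition; mean ± standard error.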

In series [2] the test system is U373 MG. The series can be described thus: Cytotoxicity against human U373 glioblastoma cell line. The class given is functional, cell-based, U-373MG ATCC. The method, boiled down:
(§2)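 Colorimetric MTT assay on cultured human cancer cells after 3 days of continuous drug exposure. IC50 is the concentration that reduces overall cell-population growth by 50% relative to untreated cells.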

In series [3] the test system is U373 MG. The series is described as follows: Antimigratory activity against human U373 glioblastoma cell line at 100 nM after 12h. The class given is functional, U-373MG ATCC. In a few lines: as §1
Series [4] relates to A549. The series can be described thus: Antimigratory activity against human A549 NSCLC cell line at 100 nM after 12h. The note with it: A549, 12 h. The class given is functional. The method, boiled down:
as §1

For another series, the system named is Mus musculus. The series is described as follows: Toxicity in mice at 160 mg/kg, ip 28 days post dose. The class given is organism-based. Also noted: dose 160 mg/kg, route intraperitoneal. The settings on record: in vivo, 672 h. The method, boiled down:
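Healthy, non-tumor-grafted mice received a single acute ip dose of 160 mg/kg. Body weight and survival were recorded over at least 28 days after dosing to detect toxic effects.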

Another series has as its system MCF7. The series can be described thus: Cytotoxicity against human MCF7 breast cancer cell line. The class given is functional, cell-based. In a few lines:
as §2

For series [5], the system named is A549. The series can be described thus: Cytotoxicity against human A549 NSCLC cell line. The class given is functional, cell-based. In a few lines: as §2
Another series relates to Hs 683. The series can be described thus: Cytotoxicity against human Hs683 cancer cell line. The class given is functional, cell-based. In a few lines:
as §2

The test system of another series is HCT-15. The series is described as follows: Cytotoxicity against human HCT15 colon cancer cell line. The class given is functional, cell-based. In a few lines: as §2
For series [6], the system named is PC-3. The series is described as follows: Cytotoxicity against human PC3 prostate cancer cell line. The class given is functional, cell-based. The method, boiled down: as §2
The test system of series [7] is A549. The series can be described thus: Antimigratory activity against human A549 NSCLC cell line at 100 nM after 22h. The class given is functional. The note with it: A549, 22 h. The method, boiled down: as §1
Series [8] deals with PC-3. The series is described as follows: Antimigratory activity against human PC3 prostate cancer cell line at 100 nM after 12h. The class given is functional. The settings on record: PC-3, 12 h. The method, boiled down: as §1
In series [9] the test system is U373 MG. The series is described as follows: Antimigratory activity against human U373 glioblastoma cell line at 100nM after 22h. The class given is functional, U-373MG ATCC. In a few lines:
as §1

pIC50: −log10 of the molar value. Bounds are passed on as bounds.

As for `COc1ccc(OC)c([C@@H]2C[C@H]3[C@@H]4CC=C5C[C@@H](O[C@H]6O[C@H](CO)[C@@H](O[C@@H]7O[C@H](CO)[C@H](O)[C@H](O)[C@H]7O)[C@H](O)[C@H]6O)CC[C@]5(C)[C@H]4CC[C@]3(C)[C@H]2[C@H](C)O[C@H]2O[C@H](CO)[C@@H](O[C@@H]3O[C@H](CO)[C@H](O)[C@H](O)[C@H]3O)[C@H](O)[C@H]2O)c1`, the inhibition (in general, the relative decrease from the control value, in per cent) at 0.1 µM with PC-3 [1] was 15%; in the series on U373 MG [3] it was -12%; in the series on A549 [4], -26%; with A549 [7] it was -12%; with PC-3 [8], 14%; with U373 MG [9], -13%. Further, the pIC50 in the series on U373 MG [2], in the series with MCF7, in the series on A549 [5], in the series with Hs 683, in the series with HCT-15 and in the series with PC-3 [6] was below 5.00 each time. In the series with Mus musculus, the Activity entry is listed as “Non-toxic”.

In the case of `COc1ccc(OC)c([C@@H]2C[C@H]3[C@@H]4CC=C5C[C@@H](O[C@@H]6O[C@H](CO[C@H]7O[C@H](CO)[C@@H](O)[C@H](O)[C@H]7O)[C@@H](O)[C@H](O)[C@H]6O)CC[C@]5(C)[C@H]4CC[C@]3(C)[C@H]2[C@H](C)O[C@@H]2O[C@H](CO[C@H]3O[C@H](CO)[C@@H](O)[C@H](O)[C@H]3O)[C@@H](O)[C@H](O)[C@H]2O)c1`, the inhibition at 0.1 µM was 10% with PC-3 [1]; -14% in the series on U373 MG [3]; 9% in the series on A549 [4]; 0% in the series with A549 [7]; 8% in the series with PC-3 [8]; -9% in the series with U373 MG [9]. Further, the pIC50 in the series on U373 MG [2], in the series on MCF7, in the series with A549 [5], in the series with Hs 683, with HCT-15 and in the series with PC-3 [6] was below 5.00 in each case. Besides, the Activity result in the series on Mus musculus is “Non-toxic”.

Take `COc1ccc(OC)c([C@@H]2C[C@H]3[C@@H]4CC=C5C[C@@H](O[C@@H]6O[C@H](CO)[C@@H](O[C@@H]7O[C@H](CO)[C@@H](O)[C@H](O)[C@H]7O)[C@H](O)[C@H]6O)CC[C@]5(C)[C@H]4CC[C@]3(C)[C@H]2[C@H](C)O[C@@H]2O[C@H](CO)[C@@H](O[C@@H]3O[C@H](CO)[C@@H](O)[C@H](O)[C@H]3O)[C@H](O)[C@H]2O)c1`: the inhibition at 0.1 µM with PC-3 [1] is -17%; in the series on U373 MG [3] it was -8%; in the series on A549 [4] it was 4%; in the series with A549 [7], 3%; in the series with PC-3 [8], 9%; in the series on U373 MG [9] it was 4%. The pIC50 in the series with U373 MG [2], in the series with MCF7, in the series with A549 [5], in the series with Hs 683, in the series on HCT-15 and in the series on PC-3 [6] was below 5.00 each time. The Activity entry in the series with Mus musculus is given as “Non-toxic”.

On to `COc1ccc(OC)c([C@@H]2C[C@H]3[C@@H]4CC=C5C[C@@H](O[C@@H]6O[C@H](CO)[C@H](O)[C@H](O)[C@H]6O)CC[C@]5(C)[C@H]4CC[C@]3(C)[C@H]2C(C)=O)c1`, for which the inhibition at 0.1 µM was -8% with PC-3 [1]; 8% with U373 MG [3]; 2% in the series on A549 [4]; 4% in the series with A549 [7]; 7% in the series on PC-3 [8]; 1% in the series with U373 MG [9]. In addition, the pIC50 in the series with U373 MG [2], with MCF7, with A549 [5], in the series with Hs 683, in the series with HCT-15 and in the series on PC-3 [6] was below 5.00 throughout. Besides, in the series on Mus musculus, the Activity result is reported as “Non-toxic”.
